C2C12 statin – suppressors of simvastatin-induced myotoxicity in C2C12 myotubes; ATP luminescence, 48 h; scaled: DMSO 0, geranylgeraniol control 100; rescue of ATP level, % at 7.49 µM; 330,000 tested, 0.78% active;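 active means mean ATP rescue above about 67%, or every replicate alone reaching that limit, limit read from the data, passing the limit was not always enough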;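 further: myotubes were challenged with 10 µM simvastatin during compound exposure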
ASAP1 GAP inh – inhibitors of human ASAP1 ArfGAP activity; Q9ULH1; ASAP1-stimulated ARF1 GTP hydrolysis, GDP FP detection; inhibition, % at 16.5 µM; 360,000 tested, 0.19% active; in the data active means inhibition above about 25%;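 further: 0% = vehicle with enzyme and substrate and 100% = no enzyme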
Mot1-301 SUMO – blocks SUMOylation pathway, rescuing yeast Mot1-301 growth; growth rescue, % at 18.8 µM; S. cerevisiae Mot1-301 growth rescue, ATP luminescence, 38.5C; percent above DMSO median, 100 means doubled; 320,000 tested, 1% active; AID 2716;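 active means every valid replicate shows activation above 250% relative to neutral control wells; inactive means the rest, any valid replicate at or below 250%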;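 further: OY570 slx delta 5 strain wells were the positive control but not used for scaling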
APOBEC3A inh – inhibitors of human APOBEC3A DNA deaminase | P31941 | recombinant A3A, FAM/TAMRA ssDNA deamination fluorescence | inhibition, % at 20 µM | 330,000 tested, 0.41% active | AID 493011;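 active means at least 40% inhibition at 20 µM here, with at most 30% in a related deaminase screen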;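 further: plate controls were A3A with DMSO for no effect and wells lacking A3A enzyme for full effect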
ARFGAP1 inh – rat ARFGAP1 inhibition. 360,000 tested, 0.26% active. inhibition, % at 16.5 µM. Arfgap1-stimulated ARF1 GTP hydrolysis, GDP FP detection;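 active means inhibition above a per-plate limit, mean inhibition of low control wells plus 3 SD, cut at about 25% in these data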;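 further: 0% = DMSO wells with enzyme and 100% = wells lacking Arfgap1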
Target sequence (Q62848 1-136 limits assumed): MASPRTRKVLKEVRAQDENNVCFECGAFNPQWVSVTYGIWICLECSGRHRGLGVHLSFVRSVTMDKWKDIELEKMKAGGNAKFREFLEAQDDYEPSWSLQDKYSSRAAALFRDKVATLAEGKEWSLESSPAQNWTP
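System: truncated rat Arfgap1 GAP domain / Benchmarks: high control wells lacking Arfgap1, low control full reaction with DMSO / Times: compound-enzyme preincubation 20 min, reaction 120 min, detection 60 min, 25 °C / Repeats: one replicate per compound / Also added: human ARF1(Δ1-17)-GTP substrate / Measured by: Tracer-displacement fluorescence polarization with EDTA stop, 620/688 nm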
APOBEC3G inh – APOBEC3G (human) deaminase inhibition. 330,000 tested, 0.28% active. Q9HC16. recombinant A3G, ssDNA deamination FAM/TAMRA fluorescence. inhibition, % at 20 µM;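 active means inhibition of at least 40% at 20 µM, with no more than 30% in the related APOBEC3A deaminase screen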;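 further: plate controls were DMSO wells with A3G for no effect and wells lacking A3G enzyme for full effect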
Target sequence (Q9HC16 whole entry, looked up): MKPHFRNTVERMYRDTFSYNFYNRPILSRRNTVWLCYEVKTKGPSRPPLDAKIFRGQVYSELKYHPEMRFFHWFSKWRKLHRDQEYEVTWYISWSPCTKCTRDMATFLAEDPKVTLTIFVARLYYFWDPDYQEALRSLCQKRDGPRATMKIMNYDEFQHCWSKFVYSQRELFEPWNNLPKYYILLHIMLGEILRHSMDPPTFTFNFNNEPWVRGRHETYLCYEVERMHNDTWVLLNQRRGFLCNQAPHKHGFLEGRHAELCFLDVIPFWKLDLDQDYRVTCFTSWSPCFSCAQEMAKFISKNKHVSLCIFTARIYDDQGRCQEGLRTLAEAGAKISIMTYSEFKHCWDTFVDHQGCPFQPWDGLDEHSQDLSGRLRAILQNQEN
The depositor's hits bear a star; . = no result given; + = active, no number. A selection: hits, their analogues and other compounds. The true share with any hit is near 2.1%.

SMILES	C2C12 statin	ASAP1 GAP inh	Mot1-301 SUMO	APOBEC3A inh	ARFGAP1 inh	APOBEC3G inh
COc1cc([N+](=O)[O-])c2ncsc2c1	.	-2	-6	-4	0	-3
CN1C(=O)c2cc(NS(=O)(=O)CC(F)(F)F)ccc2OC[C@H]2O[C@@H](CC(=O)Nc3cccc(F)c3)CC[C@@H]21	3	.	.	.	.	.
COc1ccc(S(=O)(=O)N2CCN(Cc3cccc(Cl)c3)CC2)cc1	105*	-9	.	-2	-14	-6
O=C1CCCC2=C1C(c1ccco1)Nc1ccc3ccccc3c12 (stereo not given)	95*	3	6	90	-13	68
Cc1csc(=O)n1CC(=O)Nc1nc2ccccc2s1	-13	-5	321*	6	-9	-7
O=C(CSc1ccc(C(F)(F)F)cc1[N+](=O)[O-])Nc1ccccc1	10	31*	-9	-4	18	-10
O=C(CSc1nnc2ccccn12)NNC(=O)c1cccc(Cl)c1	113*	2	-9	2	-8	-4
O=C(N/C(=C/c1cccs1)C(=O)N1CCCCCC1)c1ccccc1	15	8	5	0	-3	-1
CC(CNS(=O)(=O)c1ccccc1)Sc1ncccn1 (stereo not given)	.	-11	346*	1	3	1
COc1ccccc1CNC(=O)CSc1ccc(-c2ccccn2)nn1	.	2	343*	0	3	4
COc1cc(/C=N/NC(=O)c2cccnc2)ccc1OS(=O)(=O)c1ccc(C)cc1	.	-8	-3	3	11	-5
Cc1ccc(C(=O)NC(=S)N2CC(C)OC(C)C2)cc1[N+](=O)[O-] (stereo not given)	-13	.	0	-2	.	-1
CCC(OCC(O)CN1CCCCC1)c1ccccc1 (stereo not given)	34	-13	15	-1	-1	-3
O=C([C@@H]1[C@@H](CO)[C@@H]2Cn3c(cccc3=O)[C@@H]2N1CC1CCCC1)N1CCOCC1	-9	.	.	.	.	.
COc1ccc(N(C(=O)c2ccco2)C(C(=O)NC2CCCC2)c2ccncc2)cc1OC (stereo not given)	-1	-7	275*	-4	8	-9
CCCCn1c(=N)n(CC(=O)c2ccco2)c2ccccc21	-25	6	-3	2	1	-7
c1ccc2c(c1)nc(-c1ccncc1)n2CCNc1nc(CN2CCCCC2)cs1	88*	-18	16	3	-7	6
Cc1ccc(CN2CCN(/N=C/c3ccc(C(=O)O)cc3)CC2)c(C)c1	.	12	4	0	8	-3
CN1C(=O)c2cc(NC(=O)Cc3cccs3)ccc2OC[C@H]2O[C@@H](CC(=O)NCc3ccc(-c4ccccc4)cc3)CC[C@H]21	72*	.	.	.	.	.
CCNC(=O)C[C@@H]1CC[C@@H]2[C@@H](COc3ccc(NC(=O)c4cccc(OC)c4)cc3C(=O)N2C)O1	7	.	.	.	.	.
COc1ccc(-c2cc(C(=O)N3CC4(C)CC3CC(C)(C)C4)no2)cc1OC (stereo not given)	.	7	879*	3	-13	-2
COc1ccc(S(=O)(=O)N[C@@H]2CC[C@@H](CC(=O)N3CCN(c4ccccc4)CC3)O[C@H]2CO)cc1	5	.	.	.	.	.
COc1ccc(-c2csc(NC(=O)CN3C(=O)NC4(CCCC4)C3=O)n2)c(OC)c1	11	4	-3	16	-5	-9
COc1ccc(NC(=O)Nc2ccc3c(c2)C(=O)N([C@@H](C)CO)C[C@H](C)[C@H](CN(C)C(=O)C2CCCCC2)OCCCC[C@H](C)O3)cc1	79*	.	.	.	.	.
O=C(C[C@H]1CC[C@H]2[C@@H](COC[C@@H](O)CN2S(=O)(=O)c2ccccc2)O1)N[C@H]1CCN(Cc2ccccc2)C1	1	.	.	.	.	.
SMILES	C2C12 statin	ASAP1 GAP inh	Mot1-301 SUMO	APOBEC3A inh	ARFGAP1 inh	APOBEC3G inh
CCOC(=O)C1CCN(CC(O)COC(CC)c2ccccc2)CC1 (stereo not given)	-1	4	308*	-2	3	-2
C/C=C/c1ccc2c(c1)O[C@H](CN(C)C(=O)c1cnccn1)[C@H](C)CN([C@@H](C)CO)S2(=O)=O	-8	.	.	.	.	.
O=c1c2[nH]c3cccc(Cl)c3c2ncn1CCN1CCCCC1	103*	13	-12	3	0	-3
COc1ccc(NC(=O)c2cn(-c3ccccc3)nc2-c2cc3ccccc3o2)cc1	29	29*	-15	1	10	-7
CN(C)C(=O)C[C@H]1C[C@@H]2c3cc(NC(=O)C4CCC4)ccc3O[C@@H]2[C@H](CO)O1	0	.	.	.	.	.
C[C@@H]1CN([C@H](C)CO)S(=O)(=O)c2ccc(-c3ccncc3)cc2O[C@@H]1CN(C)C	10	.	.	.	.	.
CN1c2ccc(Br)cc2[C@@H]2[C@@H](CCN2C(=O)C2CCCCC2)[C@@H]1CO	-13	.	.	.	.	.
Cc1ccc(OCC(=O)O)c(-n2nc3ccccc3n2)c1	7	-2	340*	10	3	-7
O=C(C[C@H]1C=C[C@H](NC(=O)C2CCC2)[C@@H](CO)O1)Nc1nccs1	-6	.	.	.	.	.
O=C(Nc1ccccc1F)c1coc(=O)c(Br)c1	.	9	-6	10	-1	0
COc1ccccc1/C=N/NC(=O)CN(C1=NS(=O)(=O)c2ccccc21)c1ccccc1	.	8	-7	-3	40*	-6
Fc1ccc2cnc(-c3ccsc3)cc2c1	.	3	.	.	-12	.
CCOC(=O)C(C)C1(O)c2ccccc2-c2ncccc21 (stereo not given)	106*	-13	.	-5	-7	-10
Cc1cc(NC(=O)CSc2nc3ccsc3c(=O)n2CCCC(=O)NCCc2ccccc2)no1	.	7	771*	-3	8	-6
CN(C)S(=O)(=O)c1ccc(S(=O)(=O)N(CC(=O)Nc2ccccc2)CC2CCCO2)cc1 (stereo not given)	85*	-9	-2	-2	-1	-7
C[C@H]1CN([C@@H](C)CO)C(=O)c2cc(-c3ccccc3)cnc2O[C@@H]1CN(C)C(=O)Cc1cccnc1	15	.	.	.	.	.
O=C(O)C(C(=O)/C=C/c1ccco1)=C1SCCS1	68*	-11	4	90	-3	53
Oc1c(/C=N/c2ccccn2)sc2ccccc12	9	17	+	1	12	-1
O=C(c1cccc(-c2nnc(-c3ccccc3)o2)c1)N1CCCCCC1	8	5	15	-1	3	-7
CCN1CCN(CC(O)COCc2ccccc2)CC1 (stereo not given)	-1	-2	0	-2	-7	-5
CC(C)C(=O)Nc1ccc2c(c1)C(=O)N(C)[C@@H]1CC[C@@H](CC(=O)NCC3CC3)O[C@@H]1CO2	-11	.	.	.	.	.
